# Changes are numbered by the printed parent chain. Names and notes keep the numbering of the source.
# B1: WT hTRPA1: wild type human TRPA1 channel (protein)
# chain: MKRSLRKMWRPGEKKEPQGVVYEDVPDDTEDFKESLKVVFEGSAYGLQNFNKQKKLKRCDDMDTFFLHYAAAEGQIELMEKITRDSSLEVLHEMDDYGNTPLHCAVEKNQIESVKFLLSRGANPNLRNFNMMAPLHIAVQGMNNEVMKVLLEHRTIDVNLEGENGNTAVIIACTTNNSEALQILLKKGAKPCKSNKWGCFPIHQAAFSGSKECMEIILRFGEEHGYSRQLHINFMNNGKATPLHLAVQNGDLEMIKMCLDNGAQIDPVEKGRCTAIHFAATQGATEIVKLMISSYSGSVDIVNTTDGCHETMLHRASLFDHHELADYLISVGADINKIDSEGRSPLILATASASWNIVNLLLSKGAQVDIKDNFGRNFLHLTVQQPYGLKNLRPEFMQMQQIKELVMDEDNDGCTPLHYACRQGGPGSVNNLLGFNVSIHSKSKDKKSPLHFAASYGRINTCQRLLQDISDTRLLNEGDLHGMTPLHLAAKNGHDKVVQLLLKKGALFLSDHNGWTALHHASMGGYTQTMKVILDTNLKCTDRLDEDGNTALHFAAREGHAKAVALLLSHNADIVLNKQQASFLHLALHNKRKEVVLTIIRSKRWDECLKIFSHNSPGNKCPITEMIEYLPECMKVLLDFCMLHSTEDKSCRDYYIEYNFKYLQCPLEFTKKTPTQDVIYEPLTALNAMVQNNRIELLNHPVCKEYLLMKWLAYGFRAHMMNLGSYCLGLIPMTILVVNIKPGMAFNSTGIINETSDHSEILDTTNSYLIKTCMILVFLSSIFGYCKEAGQIFQQKRNYFMDISNVLEWIIYTTGIIFVLPLFVEIPAHLQWQCGAIAVYFYWMNFLLYLQRFENCGIFIVMLEVILKTLLRSTVVFIFLLLAFGLSFYILLNLQDPFSSPLLSIIQTFSMMLGDINYRESFLEPYLRNELAHPVLSFAQLVSFTIFVPIVLMNLLIGLAVGDIAEVQKHASLKRIAMQVELHTSLEKKLPLWFLRKVDQKSTIVYPNKPRSGGMLFHIFCFLFCTGEIRQEIPNADKSLEMEILKQKYRLKDLTFLLEKQHELIKLIIQKMEIISETEDDDSHCSFQDRFKKEQMEQRNSRWNTVLRAVKAKTHHLEP
# B2: W1103A hTRPA1: hTRPA1 with W1103 mutated to alanine (protein)
# chain: B1 chain with W1103A
# How the values were obtained:
# [1] = molecular target: 3xFLAG-TurboID-CaM C-lobe (human); assay: proximity labelling
# TurboID-CaM C-lobe = assay: Proximity biotinylation in HEK293T cells; type: cell-based, human; settings: 50 µM biotin 15 min, basal Ca2+; n=4
# Method in brief: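 HEK293T cells co-expressed 3xFLAG-TurboID or 3xFLAG-TurboID-CaM C-lobe with 3xFLAG-hTRPA1 variants. About 48 h post-transfection, 50 uM biotin was added to the culture medium. After 15 min, cells were lysed and proteins captured on anti-FLAG resin (1 h, 4 °C), then eluted with 125 µg/ml 3xFLAG peptide. Biotinylated proteins were detected with HRP-streptavidin (1:50,000).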
# V5-tagged WT CaM = assay: Immunofluorescence co-localization with V5-WT CaM in Neuro2A cells; type: cell-based, human; settings: resting Neuro2A cells, Airyscan
# Method in brief: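 Neuro2A cells were grown in DMEM with 10% FBS, transfected, then placed on poly-L-lysine coverslips for 16-20 h. Cells were fixed in 4% PFA, permeabilised with 0.1% Triton and blocked in 4% BSA. Staining used anti-V5 (1:500), Alexa488 anti-mouse (1:700) and Cy3 anti-FLAG (1:500), each for 45 min at RT. Airyscan images (63x oil) were deconvolved. Per-cell pixel-intensity Pearson's R used thresholds from mono-stained samples. Mean ± SD; two-tailed t-test.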
# [2] = tested on: hTRPA1 expressed in Xenopus laevis oocytes; assay: Two-electrode voltage clamp, Ca2+ potentiation and desensitization; type: cell-based, human; settings: for Potentiation by extracellular Ca2+ / Slowing of desensitization versus WT hTRPA1, intracellular Ca2+ chelated / Slowing of potentiation versus WT hTRPA1 / Slowing of desensitization versus WT hTRPA1: 1.8 mM Ca2+; for Potentiation by extracellular Ca2+: comparable peak current amplitudes; for Desensitization time constant / Potentiation time constant: 1.8 mM extracellular Ca2+, n=10 oocytes; for Slowing of desensitization versus WT hTRPA1, intracellular Ca2+ chelated: 500 µM EGTA-AM 20 min
# CaM (Calmodulin-agarose) = assay: CaM-agarose pulldown of TRPA1 constructs; type: binding
# Method in brief: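 HEK293T cells were transfected with tagged TRPA1 constructs and lysed after 16-24 h in Tris pH 8.0 buffer containing 5 mM DDM and 500 µM EGTA. Free Ca²⁺ was set with CaCl₂, calculated from EGTA constants. 100 µg lysate was incubated with CaM-agarose for 1 h at 4 °C, washed, then eluted with 5 mM EGTA. Detection was by anti-FLAG or anti-MBP immunoblot, with tubulin input control. Enrichment is relative to the maximum within each replicate.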
# [3] = tested on: hTRPA1 expressed in Xenopus laevis oocytes; type: cell-based, human
molecule,measurement,setting,value
3xFLAG-WT hTRPA1 (wild type human TRPA1) (from UniProt O75762 1-1119) (natural protein),percent increase in biotinylation with TurboID-CaM C-lobe against free TurboID,[1],40%
B1,Increase in TRPA1 biotinylation with TurboID-CaM C-lobe versus TurboID,TurboID-CaM C-lobe,approximately 40%
same,Co-localization with WT CaM (deconvolved IF images),V5-tagged WT CaM,pronounced co-localization
same,Desensitization with 10 mM versus 1.8 mM extracellular Ca2+,"[2]; 250 µM AITC, 125 µM niflumic acid, n=9",desensitize faster
same,Potentiation by extracellular Ca2+,[2]; 250 µM AITC,rapid potentiation
same,Desensitization time constant,"[2]; +80 mV, 250 µM AITC",12.5 s
same,Potentiation time constant,"[2]; +80 mV, 250 µM AITC",2.2 s
same,Desensitization after extracellular Ca2+ addition,[2]; within 25 seconds of 1.8 mM Ca2+,nearly complete desensitization
same,Desensitization time constant,"[2]; −80 mV, 250 µM AITC",11.9 s
same,Potentiation time constant,"[2]; −80 mV, 250 µM AITC",2.7 s
same,CaM binding (CaM-agarose enrichment),"CaM (Calmodulin-agarose); 0.1 µM Ca2+ (resting cytosolic), HEK293T lysate, immunoblot, n=11",robust interaction
same,CaM binding (CaM-agarose enrichment),"CaM (Calmodulin-agarose); absence of Ca2+ (0 µM), HEK293T lysate, immunoblot",failed to bind CaM
same,CaM binding (CaM-agarose enrichment),"CaM (Calmodulin-agarose); intermediate (500 µM) and extracellular (2 mM) Ca2+, n=11",stepwise decrease in binding
B2,TRPA1 biotinylation with TurboID-CaM C-lobe,TurboID-CaM C-lobe,loss in biotinylation
same,Faster desensitization rate with 10 mM than with 1.8 mM extracellular Ca2+,"[2]; 250 µM AITC, 125 µM niflumic acid, n=10 or 11",approximately 3 fold
same,Potentiation by extracellular Ca2+,[2]; 250 µM AITC,rapid potentiation
same,Slower desensitization than WT hTRPA1 with 1.8 mM Ca2+,"[2]; 250 µM AITC, 10 mM extracellular Ca2+, 125 µM niflumic acid",approximately 4 fold
same,Desensitization profile with buffered intracellular Ca2+,[2]; 500 µM EGTA-AM 20 min pre-incubation,delayed desensitization profile compared to WT hTRPA1 channels and a faster desensitization profile than W1103A hTRPA1 channels without intracellular Ca^2+ buffering
same,"Potentiation kinetics versus WT hTRPA1, buffered intracellular Ca2+","[2]; 500 µM EGTA-AM, n=8",did not exhibit a significant change to potentiation kinetics
same,Residual activity after extracellular Ca2+ (of initial activity),"[2]; 5 minutes after 1.8 mM extracellular Ca2+, n=10 or 12 oocytes",10–20%
same,Increase in translocated charge versus WT hTRPA1,[2]; +80 mV,10 fold
same,"Slowing of desensitization versus WT hTRPA1, intracellular Ca2+ chelated","[2]; +80 mV, n=8",10.5 fold
same,Slowing of potentiation versus WT hTRPA1,[2]; +80 mV,~ 1.8 fold
same,Slowing of desensitization versus WT hTRPA1,"[2]; +80 mV, n=10 or 12 oocytes",20 fold
same,Increase in translocated charge versus WT hTRPA1,[2]; −80 mV,20 fold
same,"Slowing of desensitization versus WT hTRPA1, intracellular Ca2+ chelated","[2]; −80 mV, n=8",10.7 fold
same,Slowing of potentiation versus WT hTRPA1,[2]; −80 mV,~ 3 fold
same,Slowing of desensitization versus WT hTRPA1,"[2]; −80 mV, n=10 or 12 oocytes",15 fold
same,AITC sensitivity versus WT hTRPA1,[3]; Ca2+-free,slightly reduced AITC sensitivities
same,Gating kinetics and peak current amplitudes,"[3]; absence of Ca2+, activation and closing at +80 mV, n=8",not significantly different from WT hTRPA1
same,CaM binding at basal Ca2+ concentration,"CaM (Calmodulin-agarose); basal Ca2+, n=3 independent experiments",completely ablated CaM binding
